The record followed here is paper PMC3384716 (Steroids, 2012).

In experiment [1] the test system is alkaline phosphatase mRNA. Kind of experiment: qRT-PCR of progesterone-induced alkaline phosphatase mRNA. The conditions noted are these: 10 nM P, 24 h. It is filed as cell-based, human. In general terms: Real-time PCR tracks product formation cycle by cycle.
The next experiment deals with T1, ER (Homo sapiens, UniProt P03372).
T1 sequence (P03372 1-595): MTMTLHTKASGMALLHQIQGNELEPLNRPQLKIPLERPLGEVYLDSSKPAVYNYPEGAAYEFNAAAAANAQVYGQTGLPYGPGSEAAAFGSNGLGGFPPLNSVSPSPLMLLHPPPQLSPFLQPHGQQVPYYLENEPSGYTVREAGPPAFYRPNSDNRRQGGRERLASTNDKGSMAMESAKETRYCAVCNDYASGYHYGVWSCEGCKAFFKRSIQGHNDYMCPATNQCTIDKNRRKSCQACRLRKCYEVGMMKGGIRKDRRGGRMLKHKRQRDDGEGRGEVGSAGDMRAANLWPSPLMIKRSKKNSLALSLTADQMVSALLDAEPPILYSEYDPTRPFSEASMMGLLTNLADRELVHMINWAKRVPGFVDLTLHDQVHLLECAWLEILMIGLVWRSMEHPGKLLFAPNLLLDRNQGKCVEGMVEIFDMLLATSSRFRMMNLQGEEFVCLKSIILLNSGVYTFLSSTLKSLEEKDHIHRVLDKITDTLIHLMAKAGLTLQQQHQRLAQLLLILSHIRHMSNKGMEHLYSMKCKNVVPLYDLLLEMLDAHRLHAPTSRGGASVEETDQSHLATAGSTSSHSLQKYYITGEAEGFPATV
Briefly: ER reporter gene assay. Format: cell-based. The note with it: 10 μM compound, 5 nM estradiol, 24 h; % of maximal luciferase activity (100%). A general note: In a reporter assay the amount or activity of a reporter protein is the signal.

In experiment [2] the target is T2, purified full length recombinant human PR-B (Homo sapiens, UniProt P06401).
T2 sequence (P06401 1-933): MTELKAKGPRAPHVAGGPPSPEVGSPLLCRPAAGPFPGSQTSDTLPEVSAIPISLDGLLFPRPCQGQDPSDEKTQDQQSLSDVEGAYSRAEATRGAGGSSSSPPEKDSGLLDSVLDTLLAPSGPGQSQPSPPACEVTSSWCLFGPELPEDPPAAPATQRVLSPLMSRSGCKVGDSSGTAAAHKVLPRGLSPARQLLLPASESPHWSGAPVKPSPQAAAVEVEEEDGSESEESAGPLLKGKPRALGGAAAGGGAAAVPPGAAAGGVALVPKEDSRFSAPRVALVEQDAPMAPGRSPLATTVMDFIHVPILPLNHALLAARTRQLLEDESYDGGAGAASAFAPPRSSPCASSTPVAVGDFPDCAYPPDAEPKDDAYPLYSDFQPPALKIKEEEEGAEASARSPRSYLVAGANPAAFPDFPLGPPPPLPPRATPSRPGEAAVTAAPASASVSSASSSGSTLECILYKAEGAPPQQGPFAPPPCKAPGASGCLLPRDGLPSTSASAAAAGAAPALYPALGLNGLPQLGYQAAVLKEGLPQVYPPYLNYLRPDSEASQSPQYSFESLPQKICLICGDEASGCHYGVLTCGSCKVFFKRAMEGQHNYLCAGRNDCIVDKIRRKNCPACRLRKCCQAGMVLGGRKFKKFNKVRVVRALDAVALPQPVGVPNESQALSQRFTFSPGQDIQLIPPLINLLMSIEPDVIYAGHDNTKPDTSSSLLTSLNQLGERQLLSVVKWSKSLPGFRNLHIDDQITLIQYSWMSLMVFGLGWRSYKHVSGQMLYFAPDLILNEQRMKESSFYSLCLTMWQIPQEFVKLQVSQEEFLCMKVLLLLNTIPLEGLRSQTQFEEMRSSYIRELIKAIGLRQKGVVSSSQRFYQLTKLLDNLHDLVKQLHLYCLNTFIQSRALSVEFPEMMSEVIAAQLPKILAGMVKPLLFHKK
Kind of experiment: Competitive radiometric receptor binding assay.

The next experiment addresses T3, PR (Homo sapiens, UniProt P06401).
T3 sequence (P06401 165-933 limits assumed): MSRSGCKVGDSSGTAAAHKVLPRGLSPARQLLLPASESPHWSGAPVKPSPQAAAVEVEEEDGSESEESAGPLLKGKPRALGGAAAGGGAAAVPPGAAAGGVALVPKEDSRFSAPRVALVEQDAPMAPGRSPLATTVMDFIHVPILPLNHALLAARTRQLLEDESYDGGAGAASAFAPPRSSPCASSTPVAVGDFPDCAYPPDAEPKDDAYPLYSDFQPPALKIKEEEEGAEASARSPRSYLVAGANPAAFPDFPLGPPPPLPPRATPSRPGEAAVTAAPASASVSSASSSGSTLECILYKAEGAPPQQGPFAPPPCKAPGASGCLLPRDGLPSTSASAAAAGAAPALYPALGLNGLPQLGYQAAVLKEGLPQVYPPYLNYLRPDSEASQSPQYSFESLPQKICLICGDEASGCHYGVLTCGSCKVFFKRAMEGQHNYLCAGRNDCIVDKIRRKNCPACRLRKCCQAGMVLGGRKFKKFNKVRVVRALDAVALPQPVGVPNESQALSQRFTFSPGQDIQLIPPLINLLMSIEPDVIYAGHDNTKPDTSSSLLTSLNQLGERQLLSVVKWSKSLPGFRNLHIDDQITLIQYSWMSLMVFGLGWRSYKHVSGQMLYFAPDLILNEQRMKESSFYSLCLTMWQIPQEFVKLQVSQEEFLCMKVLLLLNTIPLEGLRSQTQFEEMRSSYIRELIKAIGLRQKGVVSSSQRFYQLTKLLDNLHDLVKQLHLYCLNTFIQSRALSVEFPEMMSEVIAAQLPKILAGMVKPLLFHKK
Kind of experiment: PR reporter gene assay. It is filed as cell-based.

The subject of experiment [3] is endogenous PR-regulated alkaline phosphatase activity in T47D breast cancer cells. Briefly: Progesterone-induced alkaline phosphatase assay in T47D cells. It is filed as cell-based, human. The conditions noted are these: by 5 μM. Put shortly: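 T47D cells were moved to phenol red-free medium with 10% charcoal-dextran FBS four days ahead. Cells were seeded overnight, then treated 24 h with 2.5 nM progesterone ± test compound in DMSO. Supernatant assayed with CSPD/diethanolamine pH 9.5 buffer, 1 h at RT, luminescence (542 nm). Untreated-compound activity = 100%; ≥3 experiments, mean ± SEM.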

Experiment [4] has as its target T4, alkaline phosphatase (AlkP) (Homo sapiens, UniProt P05186).
T4 sequence (P05186 18-524): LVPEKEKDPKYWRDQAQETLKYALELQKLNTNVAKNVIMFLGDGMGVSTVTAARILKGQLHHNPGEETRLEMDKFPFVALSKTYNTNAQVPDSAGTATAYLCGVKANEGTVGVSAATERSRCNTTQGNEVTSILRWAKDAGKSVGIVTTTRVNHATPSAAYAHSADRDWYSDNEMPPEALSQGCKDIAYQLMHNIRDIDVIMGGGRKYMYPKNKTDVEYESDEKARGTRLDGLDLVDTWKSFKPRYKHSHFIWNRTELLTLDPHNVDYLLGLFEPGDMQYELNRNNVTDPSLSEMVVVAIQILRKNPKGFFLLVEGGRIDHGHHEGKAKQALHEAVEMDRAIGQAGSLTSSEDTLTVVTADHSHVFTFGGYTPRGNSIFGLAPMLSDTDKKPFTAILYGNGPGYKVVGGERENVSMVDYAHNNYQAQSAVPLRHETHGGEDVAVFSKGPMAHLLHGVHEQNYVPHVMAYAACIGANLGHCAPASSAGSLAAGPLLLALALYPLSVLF
Briefly: Direct alkaline phosphatase inhibition in cell lysates. It is filed as biochemical. The conditions noted are these: lysates of progesterone-treated cells, 10 μM compound, 15 minutes. The method in brief: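 Lysates of cells given 2.5 nM progesterone to induce AlkP were aliquoted and exposed to 10 μM test compound for 15 min. Then added: buffer of 100 mM diethanolamine pH 9.5, 1 mM MgCl2, 0.4 mM CSPD chemiluminescent substrate and 1X Emerald II enhancer. After 1 h at room temperature, luminescence was read.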

Another experiment has as its system pS2 mRNA. Briefly: qRT-PCR of 17β-estradiol-induced pS2 mRNA. The conditions noted are these: 2 hours; compound 51 at 5 μM. It is filed as cell-based.
Experiment [5] has as its target purified luciferase protein (Photinus pyralis, UniProt P08659). Kind of experiment: Enzyme inhibition assay with purified luciferase protein. Format: biochemical. The conditions noted are these: 0.05 ng pure luciferase protein, 10 μM compound. The method in brief:
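Purified firefly luciferase was used at a final 0.01 ng/μl in OneGlo buffer, with test compound diluted to 10 μM in buffer. After adding BrightGlo luciferase reagent, samples were held 5 min and luminescence measured.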

Sequence of purified luciferase protein (P08659 whole entry): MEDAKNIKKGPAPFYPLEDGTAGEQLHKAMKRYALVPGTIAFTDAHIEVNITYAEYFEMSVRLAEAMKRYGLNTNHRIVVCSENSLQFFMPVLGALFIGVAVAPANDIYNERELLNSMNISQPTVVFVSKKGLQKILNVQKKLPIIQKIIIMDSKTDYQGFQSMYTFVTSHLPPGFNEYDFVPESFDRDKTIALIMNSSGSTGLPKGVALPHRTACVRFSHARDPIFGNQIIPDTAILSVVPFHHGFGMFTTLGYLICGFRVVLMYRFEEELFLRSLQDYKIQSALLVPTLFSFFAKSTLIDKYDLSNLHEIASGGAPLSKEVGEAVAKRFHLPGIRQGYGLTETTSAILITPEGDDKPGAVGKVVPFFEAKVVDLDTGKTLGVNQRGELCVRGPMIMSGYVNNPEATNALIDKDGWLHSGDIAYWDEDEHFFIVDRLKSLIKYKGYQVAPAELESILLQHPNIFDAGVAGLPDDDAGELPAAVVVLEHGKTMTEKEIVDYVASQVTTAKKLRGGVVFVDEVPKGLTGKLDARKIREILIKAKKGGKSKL

Turning to `CCC(CC)CSc1nc2c([nH]1)c(=S)n(C)c(=O)n2C` [Compound 51, 6-thio-8-(2-ethylbutyl)thiotheophylline], in experiment [1] (5 μM compound), the “inhibition of progesterone induction of AlkP mRNA” value is 74%. Moreover, in experiment [1] (10 μM compound), the “inhibition of progesterone induction of AlkP mRNA (in words)” value is recorded as “completely blocked”. In addition, the “Reporter Assay (% Activity) ER” value on ER came to 54%. Moreover, the “fold weaker binding to PR than R5020” value in experiment [2] (10 nM tritiated R5020, 10 nM PR-B, 18-24 h at 0°C) was 4,700 fold. In addition, the “ability to compete with radio-labeled R5020 for binding to PR” value in experiment [2] (at functionally significant concentrations) is reported as “little or no ability to compete”. In addition, at PR (concentrations of 30 μM and higher), the agonist activity result is reported as “no observed agonist activity”. For the same compound, on PR (same T47D cells, same MMTV-luciferase reporter), the “fold more potent inhibitor of PR than GR” value amounted to 6.1 fold. The “inhibition of progesterone-induced AlkP activity at 5 μM” value in experiment [3] is on record as “complete inhibition”. Further, the “direct inhibition of alkaline phosphatase activity in lysates” value in experiment [4] is on record as “failed to significantly inhibit activity”. Also, the “effect on 17β-estradiol induction of pS2 mRNA” value with pS2 mRNA is “no effect”. The “direct inhibition of luciferase enzymatic activity” value in experiment [5] is “did not inhibit”.
